# Results of several laboratories.
# Each line is one published result; the experiments were not run side by side.
# Observed: cell growth or viability
Structure (SMILES),cell line,technique,concentration,time,endpoint,value
COc1ccc(NC(=O)Nc2cccc(-c3cn(Cc4ccccc4C)nn3)c2)cc1,MCF7,CCK-8,50 µM,72 h,viability,72.3%
Nc1nc2ccc(-c3c/c(=N\c4ccccc4NC(=O)C4CCNC4)c4ccccc4o3)cc2o1 (stereo not shown),MCF7,CCK-8,1 µM,,inhibition,11.6%
O=C(Nc1ccc(-c2cn(Cc3ccc(Br)cc3)nn2)cc1)Nc1ccccc1Br,MCF7,CCK-8,50 µM,72 h,viability,103%
Nc1ccccc1/N=c1\cc(-c2ccc3c(c2)OCO3)oc2ccccc12,MCF7,CCK-8,1 µM,,inhibition,7.65%
C[C@H](Nc1ccc2c(c1)OCCn1cc(N3C(=O)OC[C@H]3C(F)F)nc1-2)C(N)=O,HCC1954,ATP luminescence,,5 days,EC50,155 nM
CCc1nc(C(N)=O)c(Nc2ccc(N3CCC(N4CCN(C)CC4)CC3)c(OC)c2)nc1NC1CCOCC1,NOMO-1,,,72 h,GI50,2540 nM
COc1ccc2/c(=N/c3ccccc3NC(=O)CN)cc(-c3ccc4c(c3)OCCO4)oc2c1,MCF7,CCK-8,1 µM,,inhibition,9.77%
O=C(Nc1ccc(Cl)cc1)Nc1ccc(-c2cn(Cc3ccc(Br)cc3)nn2)cc1,MCF7,CCK-8,50 µM,48 h,viability,93.7%
CC(C)(C)c1cc(NC(=O)Nc2ccc(-c3cn4c(n3)sc3cc(OCCN5CCOCC5)ccc34)cc2)no1,NOMO-1,,,72 h,GI50,> 10000 nM
COc1ccc2/c(=N/c3ccccc3NC(=O)[C@@H](N)C(C)(C)C)cc(-c3ccc4c(c3)OCCO4)oc2c1,MCF7,CCK-8,1 µM,,inhibition,8.1%
Cc1ccccc1Cn1cc(-c2cccc(NC(=O)Nc3ccc(F)cc3)c2)nn1,MCF7,CCK-8,50 µM,48 h,viability,100%
NCCC(=O)Nc1ccccc1/N=c1\cc(-c2ccc3c(c2)OCO3)oc2ccccc12,MCF7,CCK-8,1 µM,,inhibition,-5.6%
CN(C)CCNC(=O)c1ccc(-c2nc3ccc4[nH]ncc4c3c3c2CCCC3)cc1,NOMO-1,,,72 h,GI50,568 nM
COc1ccc(NC(=O)Nc2ccc(-c3cn(Cc4ccc(C)cc4)nn3)cc2)cc1,MCF7,CCK-8,50 µM,48 h,viability,81.1%
O=C(NCc1cn(Cc2ccc(Cl)cc2)nn1)Nc1ccc(Cl)cc1,MCF7,CCK-8,50 µM,48 h,viability,80.8%
COc1ccc(NC(=O)Nc2cccc(-c3cn(Cc4ccc(C)cc4)nn3)c2)cc1,MCF7,CCK-8,50 µM,48 h,viability,104%
O=C(C[C@@H](C(F)F)n1ccc(F)n1)N1CCC(O)(Cn2cnc3c(cnn3-c3ccc(F)cc3)c2=O)CC1,CAPAN-1,SRB,9.145 nM,5 days,viability,94.6%
O=C(Nc1ccc(Cl)cc1)Nc1ccc(-c2cn(Cc3ccc(Cl)cc3)nn2)cc1,MCF7,CCK-8,50 µM,72 h,viability,98%
COc1ccc(NC(=O)Nc2cccc(-c3cn(Cc4ccc(Cl)cc4)nn3)c2)cc1,MCF7,CCK-8,50 µM,72 h,viability,104%
COc1ccc2oc(-c3ccc4nc(N)oc4c3)c/c(=N\c3ccccc3NC(=O)CCN)c2c1,MCF7,CCK-8,1 µM,,inhibition,15%
O=C(Nc1ccc(Cl)cc1)Nc1cccc(-c2cn(Cc3cccc(Br)c3)nn2)c1,MCF7,CCK-8,50 µM,48 h,viability,85.3%
COc1ccc2/c(=N/c3ccccc3NC(=O)[C@H](C)N)cc(-c3ccc4c(c3)OCCO4)oc2c1,MCF7,CCK-8,1 µM,,inhibition,8.55%
O=C(NCc1cn(Cc2ccc(Cl)cc2)nn1)Nc1ccccc1Br,MCF7,CCK-8,50 µM,72 h,viability,88.6%
NCCC(=O)Nc1ccccc1/N=c1\cc(-c2ccc3nc(N)oc3c2)oc2ccccc12,MCF7,CCK-8,1 µM,,inhibition,46%
CN(C)CCNC(=O)c1ccc(-c2nc3ccc4[nH]ncc4c3c3c2CCCCC3)cc1,NOMO-1,,,72 h,GI50,2270 nM
COc1ccc(NC(=O)Nc2cccc(-c3cn(Cc4ccc(Br)cc4)nn3)c2)cc1,MCF7,CCK-8,50 µM,72 h,viability,98.4%
O=C(Nc1ccc(Cl)cc1)Nc1cccc(-c2cn(Cc3cccc(Cl)c3)nn2)c1,MCF7,CCK-8,50 µM,72 h,viability,70.5%
CN(C)CCNC(=O)c1ccc(-c2nc3ccc4[nH]ncc4c3c3c2CCCC3)c(F)c1,NOMO-1,,,72 h,GI50,3080 nM
